Measured values: ChEMBL document CHEMBL3045880, “Design and syntheses of novel N-(benzothiazol-5-yl)-4,5,6,7-tetrahydro-1H-isoindole-1,3(2H)-dione and N-(benzothiazol-5-yl)isoindoline-1,3-dione as potent protoporphyrinogen oxidase inhibitors” (J Agric Food Chem, 2011)

Tests used:
[1] = test system: Abutilon theophrasti; assay: Herbicidal activity against Abutilon theophrasti (velvetleaf) assessed as growth inhibition at 75 g/ha postemergence treatment measured after 15 days by Greenhouse test; type: functional; details: post-emergence, 360 h, read-out: GI
Summary of the method: (§1)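 Postemergence greenhouse pot test. About 20 seeds per pot, sown 1-3 cm deep in clay soil (pH 6.5, 1.6% organic matter). Plants grown at 15-30 °C and 50% relative humidity. Compounds were made up as 100 g/L emulsifiable concentrates in DMF with Tween-80, then diluted in water. Dicots were sprayed at the 2-leaf stage and monocots at the 1-leaf stage. Controls were untreated and solvent-treated. Injury was scored visually after 15 days, three replicates per treatment.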

[2] = test system: Brassica juncea; assay: Herbicidal activity against Brassica juncea assessed as growth inhibition at 75 g/ha postemergence treatment measured after 15 days by Greenhouse test; type: functional; details: post-emergence, 360 h, read-out: GI; summary of the method: as §1
[3] = test system: Eclipta prostrata; assay: Herbicidal activity against Eclipta prostrata assessed as growth inhibition at 75 g/ha postemergence treatment measured after 15 days by Greenhouse test; type: functional; details: post-emergence, 360 h, read-out: GI; summary of the method: as §1
[4] = test system: Amaranthus retroflexus; assay: Herbicidal activity against Amaranthus retroflexus assessed as growth inhibition at 75 g/ha postemergence treatment measured after 15 days by Greenhouse test; type: functional; details: post-emergence, 360 h, read-out: GI; summary of the method: as §1
[5] = test system: Setaria faberi; assay: Herbicidal activity against Setaria faberi (Giant Foxtail) assessed as growth inhibition at 75 g/ha postemergence treatment measured after 15 days by Greenhouse test; type: functional; details: post-emergence, 360 h, read-out: GI; summary of the method: as §1
[6] = test system: Digitaria sanguinalis; assay: Herbicidal activity against Digitaria sanguinalis (hairy crabgrass) assessed as growth inhibition at 75 g/ha postemergence treatment measured after 15 days by Greenhouse test; type: functional; details: post-emergence, 360 h, read-out: GI; summary of the method: as §1
[7] = test system: Echinochloa crus-galli; assay: Herbicidal activity against Echinochloa crus-galli (barnyard grass) assessed as growth inhibition at 75 g/ha postemergence treatment measured after 15 days by Greenhouse test; type: functional; details: post-emergence, 360 h, read-out: GI; summary of the method: as §1
[8] = test system: Abutilon theophrasti; assay: Herbicidal activity against Abutilon theophrasti (velvetleaf) assessed as growth inhibition at 37.5 g/ha postemergence treatment measured after 15 days by Greenhouse test; type: functional; details: post-emergence, 360 h, read-out: GI; summary of the method: as §1
[9] = test system: Brassica juncea; assay: Herbicidal activity against Brassica juncea assessed as growth inhibition at 37.5 g/ha postemergence treatment measured after 15 days by Greenhouse test; type: functional; details: post-emergence, 360 h, read-out: GI; summary of the method: as §1
[10] = test system: Eclipta prostrata; assay: Herbicidal activity against Eclipta prostrata assessed as growth inhibition at 37.5 g/ha postemergence treatment measured after 15 days by Greenhouse test; type: functional; details: post-emergence, 360 h, read-out: GI; summary of the method: as §1
[11] = test system: Amaranthus retroflexus; assay: Herbicidal activity against Amaranthus retroflexus assessed as growth inhibition at 37.5 g/ha postemergence treatment measured after 15 days by Greenhouse test; type: functional; details: post-emergence, 360 h, read-out: GI; summary of the method: as §1
[12] = test system: Setaria faberi; assay: Herbicidal activity against Setaria faberi (Giant Foxtail) assessed as growth inhibition at 37.5 g/ha postemergence treatment measured after 15 days by Greenhouse test; type: functional; details: post-emergence, 360 h, read-out: GI; summary of the method: as §1
[13] = test system: Digitaria sanguinalis; assay: Herbicidal activity against Digitaria sanguinalis (hairy crabgrass) assessed as growth inhibition at 37.5 g/ha postemergence treatment measured after 15 days by Greenhouse test; type: functional; details: post-emergence, 360 h, read-out: GI; summary of the method: as §1
[14] = test system: Echinochloa crus-galli; assay: Herbicidal activity against Echinochloa crus-galli (barnyard grass) assessed as growth inhibition at 37.5 g/ha postemergence treatment measured after 15 days by Greenhouse test; type: functional; details: post-emergence, 360 h, read-out: GI; summary of the method: as §1
[15] = test system: Abutilon theophrasti; assay: Herbicidal activity against Abutilon theophrasti (velvetleaf) assessed as growth inhibition at 150 g/ha postemergence treatment measured after 15 days by Greenhouse test; type: functional; details: post-emergence, 360 h, read-out: GI
Summary of the method: (§2)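 Test compounds were made up as 100 g/L emulsifiable concentrates (DMF solvent, Tween-80 emulsifier) and diluted with water. About 20 seeds were sown 1–3 cm deep in clay soil (pH 6.5, 1.6% organic matter) in 9.5 cm pots, kept at 15–30 °C and 50% RH. Postemergence spray was applied to dicots at the 2-leaf stage and monocots at the 1-leaf stage. Controls were untreated and solvent-treated. Injury was scored visually at 15 days, with three replicates.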

[16] = test system: Brassica juncea; assay: Herbicidal activity against Brassica juncea assessed as growth inhibition at 150 g/ha postemergence treatment measured after 15 days by Greenhouse test; type: functional; details: post-emergence, 360 h, read-out: GI; summary of the method: as §2
[17] = test system: Eclipta prostrata; assay: Herbicidal activity against Eclipta prostrata assessed as growth inhibition at 150 g/ha postemergence treatment measured after 15 days by Greenhouse test; type: functional; details: post-emergence, 360 h, read-out: GI; summary of the method: as §2
[18] = test system: Amaranthus retroflexus; assay: Herbicidal activity against Amaranthus retroflexus assessed as growth inhibition at 150 g/ha postemergence treatment measured after 15 days by Greenhouse test; type: functional; details: post-emergence, 360 h, read-out: GI; summary of the method: as §2
[19] = test system: Setaria faberi; assay: Herbicidal activity against Setaria faberi (Giant Foxtail) assessed as growth inhibition at 150 g/ha postemergence treatment measured after 15 days by Greenhouse test; type: functional; details: post-emergence, 360 h, read-out: GI; summary of the method: as §2
[20] = test system: Digitaria sanguinalis; assay: Herbicidal activity against Digitaria sanguinalis (hairy crabgrass) assessed as growth inhibition at 150 g/ha postemergence treatment measured after 15 days by Greenhouse test; type: functional; details: post-emergence, 360 h, read-out: GI; summary of the method: as §2
[21] = test system: Echinochloa crus-galli; assay: Herbicidal activity against Echinochloa crus-galli (barnyard grass) assessed as growth inhibition at 150 g/ha postemergence treatment measured after 15 days by Greenhouse test; type: functional; details: post-emergence, 360 h, read-out: GI; summary of the method: as §2
[22] = target: T1, Protoporphyrinogen oxidase (Homo sapiens) (UniProt P50336); assay: Inhibition of Homo sapiens (human) recombinant protoporphyrinogen oxidase by fluorescence detection
T1 sequence (whole entry): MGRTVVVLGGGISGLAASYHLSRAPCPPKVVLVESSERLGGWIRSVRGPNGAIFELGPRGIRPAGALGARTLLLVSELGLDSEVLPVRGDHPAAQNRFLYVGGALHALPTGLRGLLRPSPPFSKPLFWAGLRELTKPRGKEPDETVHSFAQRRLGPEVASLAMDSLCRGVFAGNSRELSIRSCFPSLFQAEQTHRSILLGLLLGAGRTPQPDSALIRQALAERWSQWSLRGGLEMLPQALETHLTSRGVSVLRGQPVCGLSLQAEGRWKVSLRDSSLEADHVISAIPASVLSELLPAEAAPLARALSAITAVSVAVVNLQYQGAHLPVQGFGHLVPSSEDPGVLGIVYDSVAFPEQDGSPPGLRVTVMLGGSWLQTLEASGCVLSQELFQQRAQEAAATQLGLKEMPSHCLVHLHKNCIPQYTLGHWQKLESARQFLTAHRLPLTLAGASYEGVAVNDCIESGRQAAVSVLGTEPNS

Cc1nn(-c2cc(NS(C)(=O)=O)c(Cl)cc2Cl)c(=O)n1C(F)F [SULFENTRAZONE]
inhibition of growth at 75 g/ha [1]: 80%
inhibition of growth at 75 g/ha [2]: 80%
inhibition of growth at 75 g/ha [3]: 80%
inhibition of growth at 75 g/ha [4]: 80%
inhibition of growth at 75 g/ha [5]: < 50%
inhibition of growth at 75 g/ha [6]: 50%
inhibition of growth at 75 g/ha [7]: 50%
inhibition of growth at 37.5 g/ha [8]: 80%
inhibition of growth at 37.5 g/ha [9]: 60%
inhibition of growth at 37.5 g/ha [10]: 80%
inhibition of growth at 37.5 g/ha [11]: 80%
inhibition of growth at 37.5 g/ha [12]: < 50%
inhibition of growth at 37.5 g/ha [13]: 50%
inhibition of growth at 37.5 g/ha [14]: 50%
inhibition of growth at 150 g/ha [15]: 80%
inhibition of growth at 150 g/ha [16]: 80%
inhibition of growth at 150 g/ha [17]: 80%
inhibition of growth at 150 g/ha [18]: 80%
inhibition of growth at 150 g/ha [19]: < 50%
inhibition of growth at 150 g/ha [20]: 60%
inhibition of growth at 150 g/ha [21]: 60%
Ki [22]: 0.72 µM
